The nature of data set [1]: Kinetic solubility of the compound in second fluid of disintegration test of Japanese pharmacopoeia containing bile acid at pH 6.8 by HPLC analysis. The class given is physicochemical. Particulars: read-out: Kinetic_solubility. The gist of the method: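 Kinetic solubility in JP second disintegration fluid with bile acid. Compound DMSO solutions added in small volumes to the aqueous buffer and incubated. Precipitate removed by filter-plate filtration, and dissolved compound in the filtrate quantified by HPLC.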

Data set [2] is described as follows: Clearance in human liver microsomes at 1 umol/L by HPLC analysis. It counts as ADME. Particulars: read-out: CLH. The gist of the method: (§1)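 Hepatic microsomes at 0.2 mg protein/mL in 50 mmol/L potassium phosphate, pH 7.4, with test compound at 1 µmol/L, incubated at 37 °C. Started by adding an NADPH-generating system (MgCl₂, glucose-6-phosphate, β-NADP⁺, G6P dehydrogenase). Stopped with an equal volume of acetonitrile. Parent compound loss measured by HPLC-UV or LC/MS/MS.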
Background: Liver microsomes are a subcellular fraction often used to study metabolism.

A short description of data set [3]: Clearance in mouse liver microsomes at 1 umol/L by HPLC analysis. The class given is ADME, Microsome. The following applies: read-out: CLH. The gist of the method:
as §1

These results are taken from ChEMBL document CHEMBL3091368, “Structure-based design, synthesis, and evaluation of imidazo[1,2-b]pyridazine and imidazo[1,2-a]pyridine derivatives as novel dual c-Met and VEGFR2 kinase inhibitors” (Bioorg Med Chem, 2013).

In brackets after ≈: the same amount, converted by molar mass. A value given as a limit tells only on which side of the number the result lay.

`Cc1ccc(C(=O)Nc2ccc(Oc3ccc4nc(NC(=O)C5CC5)cn4c3)c(F)c2)c(=O)n1-c1ccccc1`: the solubility kinetic in data set [1] is 92 µg/mL (≈ 171 µM).

For `Cc1ccc(C(=O)Nc2ccc(Oc3ccc4nc(NC(=O)C5CC5)cn4c3)c(F)c2)c(=O)n1-c1ccccc1.Cl`, the results for the microsomal CLint at 1 µM in data set [2] and in data set [3] were 6 µL/min/mg and 10 µL/min/mg, respectively. In addition, in data set [1], the solubility kinetic is above 110 µg/mL.

For the molecule `Cc1ccc(C(=O)Nc2ccc(Oc3ccc4nc(NC(=O)C5CC5)cn4n3)c(F)c2)c(=O)n1-c1ccccc1`, the microsomal CLint at 1 µM in data set [2] is 11 µL/min/mg; in data set [3] it was 8 µL/min/mg. Moreover, the solubility kinetic in data set [1] is above 140 µg/mL.

`O=C(Nc1ccc(Oc2ccc3nc(NC(=O)C4CC4)cn3n2)c(F)c1)c1cccn(-c2ccccc2)c1=O`: the microsomal CLint at 1 µM in data set [2] is 3 µL/min/mg; in data set [3] it was 11 µL/min/mg. For the same molecule, in data set [1], the solubility kinetic is 3.2 µg/mL (≈ 6.1 µM).

Take `O=C(Nc1ccc(Oc2ccc3nc(NC(=O)C4CC4)cn3c2)c(F)c1)c1cccn(-c2ccccc2)c1=O`: the microsomal CLint at 1 µM was found to be 5 µL/min/mg in data set [2] and 15 µL/min/mg in data set [3]. For the same molecule, in data set [1], the solubility kinetic amounted to 4.7 µg/mL (≈ 8.98 µM).
